Where two headings read alike, the source gives them in different places. Each block holds one molecule with its values, some of them ahead of it.
Experiments:
[1] = patients; cited from earlier work
[2] = tested on: KB-HURs cells; conditions: cited from earlier work
[3] = tested on: dNTP pools in MOLT-4 tumor xenografts; assay: Intratumoral dNTP pools of MOLT-4 tumor xenografts; type: in vivo, mouse; conditions: MOLT-4 xenografts, treated vs. control
[4] = molecular target: T1, immobilized full-length hRRM2 (Homo sapiens, UniProt P31350); assay: Surface plasmon resonance, immobilized full-length hRRM2; type: binding; conditions: 0.0 – 50.0 µM compound
T1 sequence (P31350 1-389): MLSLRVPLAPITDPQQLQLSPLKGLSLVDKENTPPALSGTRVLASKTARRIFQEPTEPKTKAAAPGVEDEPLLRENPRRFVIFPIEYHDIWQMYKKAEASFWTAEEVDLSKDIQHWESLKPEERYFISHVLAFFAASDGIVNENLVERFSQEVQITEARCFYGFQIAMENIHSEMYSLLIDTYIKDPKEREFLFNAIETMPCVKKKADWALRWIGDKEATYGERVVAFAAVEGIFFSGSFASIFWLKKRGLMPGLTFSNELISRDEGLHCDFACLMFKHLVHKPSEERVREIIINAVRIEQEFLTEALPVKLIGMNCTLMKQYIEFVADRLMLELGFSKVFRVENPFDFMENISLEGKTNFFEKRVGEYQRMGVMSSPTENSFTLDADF
Method in brief: (§1)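 Surface plasmon resonance on a Biacore […], with full-length or C-terminally truncated hRRM2 immobilised on CM4 sensor chips. Test compound was injected at 0.0–50.0 µM and binding was read from sensorgrams.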

[5] = tested on: KBHURs cells; assay: Real-time cell proliferation; type: cell-based, human; conditions: COH29 2–250 µM
Method in brief: (§2)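 Cell proliferation was followed by real-time electronic cell sensing (RT-CES, W200 16X) with 2,500 cells seeded per well. From 24 h after seeding, the cell index was recorded every half hour for 120 hours. Quadruplicate samples were used, and traces show the mean of 4 replicates.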

[6] = Tolerability in mice; type: in vivo; conditions: up to a daily dose of 500 mg/kg
[7] = tested on: hRRM2 protein level in KB cells; assay: Western blot of hRRM2 protein level, KB cells; type: cell-based, human; conditions: 20 µM
Method in brief: (§3)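 KB and TOV-112D cells were treated with 20 µM test compound for a series of times. Lysates were western blotted for hRRM2, with β-actin as loading control.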

[8] = tested on: TOV-112D tumor xenograft; assay: TOV-112D tumor xenograft in mice; type: in vivo, mouse; conditions: 200, 300, or 400 mg/kg/day oral, 7 days
Method in brief: (§4)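 Female NSG (NOD/SCID/IL2Rgamma null) mice, 8–10 weeks old, received 5×10^6 MOLT-4 or TOV-112D cells subcutaneously in the right flank. Tumour volume was taken as 0.5×l×w2. Once tumours reached about 70 mm3, test compound in 30% solutol was given daily by gavage on a one- or two-dose schedule. Mice were sacrificed on day 28 after implantation; 4 animals/group, mean ± SD.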

[9] = molecular target: T2, RNR in MOLT-4 tumor xenografts (Homo sapiens, UniProt P31350); assay: RNR activity in extracts of MOLT-4 tumor xenografts; type: in vivo, mouse; conditions: mice treated for 12 days, 100 mg/kg
T2 sequence (P31350 1-389): T1 sequence (P31350 1-389)
Method in brief: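 RNR activity was measured in extracts of subcutaneous MOLT-4 xenografts from NSG mice dosed orally for 12 days with vehicle (solutol-15) or 100 mg/kg test compound.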

[10] = tested on: KB cells; assay: Real-time cell proliferation; type: cell-based, human; conditions: 20 µM COH29, 20 µM Gem or 1 mM HU
Method in brief: as §2

[11] = tested on: KB-Gem cells; assay: Real-time cell proliferation; type: cell-based, human; conditions: COH29 2–250 µM
[12] = tested on: hRRM2 protein level in TOV-112D cells; assay: Western blot of hRRM2 protein level, TOV-112D cells; type: cell-based, human; conditions: 20 µM
Method in brief: as §3

[13] = tested on: dNTP pools in MOLT-4 cells; assay: dNTP pools in MOLT-4 cells; type: cell-based, human; conditions: 10 µM, by 24 h
Method in brief: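 MOLT-4 cells were exposed to 10 µM test compound or left untreated (control). dATP, dCTP and dGTP levels were measured after 4, 8 and 24 h.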

[14] = tested on: KB-HURs cells; assay: 72 h viability assay, HU-resistant KB clone; type: cell-based, human
Method in brief: (§5)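 72 h MTS viability test (CellTiter 96 AQueous) on 10 replicate wells per condition, following the kit instructions. IC50 is the concentration that lowers viability to 50% of the DMSO control. KB cells were grown in RPMI 1640 with 10% FBS and 1% penicillin-streptomycin at 37°C in humidified 5% CO2. KB-HURs and KB-Gem are KB-derived resistant clones.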

[15] = molecular target: T3, C-terminal truncated hRRM2 (Homo sapiens, UniProt P31350); assay: Surface plasmon resonance, C-terminal truncated hRRM2; type: binding; conditions: 0.0 – 50.0 µM compound
T3 sequence (P31350 1-348 limits assumed): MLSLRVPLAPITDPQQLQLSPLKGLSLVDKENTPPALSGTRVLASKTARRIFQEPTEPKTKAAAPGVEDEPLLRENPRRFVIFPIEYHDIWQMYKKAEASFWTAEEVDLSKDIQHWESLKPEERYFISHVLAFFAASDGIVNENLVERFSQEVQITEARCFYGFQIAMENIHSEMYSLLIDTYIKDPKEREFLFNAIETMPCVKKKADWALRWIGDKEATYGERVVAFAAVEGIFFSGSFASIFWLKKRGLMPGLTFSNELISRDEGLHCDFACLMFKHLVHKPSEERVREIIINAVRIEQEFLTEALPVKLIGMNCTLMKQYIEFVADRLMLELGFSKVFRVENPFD
Method in brief: as §1

[16] = molecular target: T4, endogenously expressed RNR in KB cells (Homo sapiens, UniProt P31350); assay: RNR activity in cell lysates of KB cells; type: cell-based; conditions: 24 h incubation, 10 µM
T4 sequence (P31350 1-389): T1 sequence (P31350 1-389)

[17] = tested on: MOLT-4 tumor xenograft; assay: MOLT-4 tumor xenograft in mice; type: in vivo, mouse; conditions: twice-daily oral dosing 50 mg/kg and 100 mg/kg, Day 12
Method in brief: as §4

[18] = tested on: KB cells; assay: 72 h MTS viability assay, KB cells; type: cell-based, human
Method in brief: as §5

[19] = Pharmacokinetics in mice, HPLC-MS/MS of plasma; type: in vivo, mouse
Method in brief: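 Mice received 800 mg/kg test compound orally or intravenously. Plasma levels were measured by HPLC-tandem mass spectrometry (Agilent 1100 capillary LC with triple-quadrupole MS). Oral bioavailability was derived by comparison with the intravenous route.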

[20] = tested on: KB-Gem cells; assay: 72 h viability assay, gemcitabine-resistant KB clone; type: cell-based; conditions: Homo sapiens, read-out: IC50, toxicity assay
Method in brief: as §5

[21] = tested on: NCI broad panel of 60 human cancer cell lines; assay: NCI 60 human cancer cell line panel, MTT cytotoxicity; type: cell-based; conditions: 10 µM
[22] = tested on: NHDF cells; assay: 72 h viability assay, normal dermal fibroblasts; type: cell-based; conditions: Homo sapiens, read-out: IC50, viability
[23] = molecular target: T5, RRM1-RRM2 interaction (Homo sapiens, UniProt P31350); type: binding
T5 sequence (P31350 1-389): T1 sequence (P31350 1-389)
Method in brief: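 Surface plasmon resonance on a Biacore […] with hRRM2 immobilised on a CM4 chip. hRRM1 (0–1 µM) binding was first confirmed and a KD derived. A fixed 0.5 µM hRRM1 was then co-injected with test compound at 0–50 µM, and sensorgrams were read.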

[24] = molecular target: T6, recombinant hRRM2/hRRM1 (Homo sapiens, UniProt P31350); assay: [3H] CDP reduction assay, recombinant hRRM2/hRRM1; type: biochemical
T6 sequence (P31350 1-389): T1 sequence (P31350 1-389)

[25] = tested on: KB cells; assay: Cell cycle and apoptosis by flow cytometry, KB cells; type: cell-based, human
Method in brief: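 After 48 h of treatment, KB cells were analysed on a FACScalibur flow cytometer. Propidium iodide staining gave cell-cycle distribution and Annexin V signal gave apoptosis.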

[26] = Homo sapiens, KB, read-out: IC50, cell proliferation/viability
[27] = female, Balb/c nude, mouse, plasma, po, 800 mg/kg

SMILES: NC(=S)NN=Cc1ncccc1N [3-AP, 3-aminopyridine-2-carboxaldehyde thiosemicarbazone]
- toxicities reported from the phase I trial [1]: hypoxia, respiratory distress, and methemoglobulinemia
- activity in KBHURs [2]: active

SMILES: O=C(Nc1nc(-c2ccc(O)c(O)c2)c(-c2ccccc2)s1)c1ccc(O)c(O)c1 [COH29, N-(4–(3,4-dihydroxyphenyl)-5-phenylthiazol-2-yl)-3,4-dihydroxybenzamide]
- intratumoral dNTP pools [3]: decreased
- interaction with immobilized full-length hRRM2 (sensorgram) [4]: dose-dependent interaction
- real-time growth of KBHURs [5]: remained sensitive
- tolerability, side effects [6]: no appreciable side effects
- hRRM2 protein level [7]: unaffected
- TOV-112D tumor xenograft growth [8]: dose-dependent inhibition
- RNR activity in extracts of MOLT-4 tumor xenografts [9]: dramatically lower
- real-time KB cell growth after addition at 24 h [10]: essentially halted
- real-time growth of KB-Gem [11]: cytotoxic activity is strong and is unaffected by Gem resistance
- hRRM2 protein level [12]: unaffected
- levels of dATP, dCTP and dGTP [13]: all pools were greatly decreased
- IC50 ([14]; Homo sapiens, read-out: IC50, toxicity assay): 8 µM
- binding after removal of 41 C-terminal amino acids from hRRM2 [15]: greatly decreased
- decrease of endogenously expressed RNR activity [16]: approximately 50%
- MOLT-4 tumor xenograft growth [17]: dose-dependent inhibition
- IC50 [18, 26]: 8 µM
- peak plasma concentration ([19]; PO 800 mg/kg in 30% solutol, female Balb/c nude mice): 10 µM
- Tmax [19, 27]: 30 min
- concentration at 24 h [19, 27]: ~200 nM
- IC50 [20]: 8 µM
- cytotoxicity in NCI 60 panel [21]: Impressive inhibition of most of the cancer cell lines
- IC50 [22]: 82 µM
- effect on RRM1-RRM2 binding ([23]; 0.5 µM RRM1, 0 – 50 µM compound): interfered with RRM1-RRM2 binding in a dose-dependent manner
- effect on RRM1-RRM2 interaction at low dose ([23]; 12.5 µM compound, 0.5 µM RRM1): enhanced RRM1-RRM2 interaction
- effect on RRM1-RRM2 complex at higher dose ([23]; > 25µM compound, 0.5 µM RRM1): disrupted the complex
- IC50 [24]: 16 µM
- apoptosis [25]: underwent apoptosis
- cell cycle distribution ([25]; 48 h treatment): arrested at S-phase

- IC50 [18, 26]: 9 µM
SMILES: Nc1ccn([C@@H]2O[C@H](CO)[C@@H](O)C2(F)F)c(=O)n1 [Gem, gemcitabine]
- real-time KB cell growth after addition at 24 h [10]: cell growth continued
- IC50 [20]: 1000 µM

- IC50 ([18]; read-out: IC50, cell proliferation/viability, KB cells): 180 µM
SMILES: NC(=O)NO [HU, hydroxyurea]
- real-time KB cell growth after addition at 24 h [10]: cell growth continued
- IC50 ([14]; read-out: IC50, toxicity assay, KB-HURs): 320 µM

Reference: paper PMC3823501 (Cancer research, 2013)
